The structures appear in SMILES notation.

Data set [1] concerns the target T1, GABA-A receptor; anion channel (Mus musculus) (UniProt Q8BHJ7+P26048+Q8QZW7+P50571+Q9R0Y8+P22723+A2AMW3+P62812+Q9JLF1+P26049+P22933+Q9D6F4+P63080+P27681+P16305). Description: Ex vivo displacement of [3H]flunitrazepam from mouse GABA-A benzodiazepine receptor at 10 uM/kg iv dose. It counts as organism-based. In outline:
(§1)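 Mice dosed iv by tail vein (drugs in 0.9% NaCl, or 2% ethanol for parent; controls given vehicle); decapitated 30 min later (dose-response) or at 1, 3, 10, 30, 60 min (time course). Brain minus cerebellum homogenized in 50 vol 0.05 M Tris pH 7.4, 4 °C; incubated with ~0.77 nM [3H]flunitrazepam final, 30 min, 25 °C; GF/B filtration, scintillation counting. Mean of four measurements.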
(In general: Displacement assays read how much labelled ligand stays bound in the presence of the test substance.)

Data set [2] concerns the target T1, GABA-A receptor; anion channel (Mus musculus). Put plainly: Ex vivo displacement of [3H]flunitrazepam from mouse GABA-A benzodiazepine receptor at 1 uM/kg iv dose. It counts as organism-based. In outline:
as §1

Data set [3] shares this target. Description: Ex vivo displacement of [3H]flunitrazepam from mouse GABA-A benzodiazepine receptor at 30 uM/kg iv dose (Range 5-10%). It counts as organism-based. Summed up: as §1
Data set [4] shares this target. Put plainly: Ex vivo displacement of [3H]flunitrazepam from mouse GABA-A benzodiazepine receptor at 3 uM/kg iv dose. It counts as organism-based. In outline: as §1
Data set [5] shares this target. Put plainly: Ex vivo inhibition of [3H]flunitrazepam binding to mouse GABA-A benzodiazepine receptor. It counts as functional. Summed up: as §1
Data set [6] is described as follows: Half-life period at 37 degrees C. It counts as ADME.

As a reminder, the ED50 is the dose that gives a 50% effect, or the effect in half of the subjects. In the case of `Cc1nnc(CNC(=O)CCCN)n1-c1ccc(Cl)cc1C(=O)c1ccccc1`, the Control in data set [1] was 20%; in data set [2], 80%; in data set [3], 10%; in data set [4], 51%. Further, it took a dose of 320 µmol/kg to reach the 50% effect level in data set [5] (ED50).
As usually defined, the half-life is the time in which the quantity being followed falls by half. Higher therefore signals slow decline. Regarding `Cc1nnc(CNC(=O)CN)n1-c1ccc(Cl)cc1C(=O)c1ccccc1`, the values for the Control in data set [1], in data set [2] and in data set [4] were 3%, 65% and 50%, respectively. Also, in data set [6], the half-life amounted to 4.33 h. In addition, in data set [5], it took a dose of 9 µmol/kg to reach the 50% effect level (ED50).
For the compound `Cc1nnc2n1-c1ccc(Cl)cc1C(c1ccccc1)=NC2`, it took a dose of 2.9 µmol/kg to reach the 50% effect level in data set [5] (ED50).
With `Cc1nnc(CNC(=O)C(N)CC(C)C)n1-c1ccc(Cl)cc1C(=O)c1ccccc1` (configuration not stated), the Control in data set [1] amounted to 25%; in data set [2] it was 82%; in data set [3], 10%; in data set [4] it was 60%. In addition, the half-life in data set [6] was determined as 1 h. The same compound registered an ED50 in data set [5] of 6 µmol/kg.
